Source: publication PMC5395206 (Journal of chemical information and modeling, 2016)

What was measured:
CB2 = CB2 (Homo sapiens, UniProt P34972); assay: Radioligand competition binding assay, [3H]CP-55,940 displacement; conditions: inhibition of [3H]CP-55,940 (3 nM) binding to CB2 membrane protein
How it was run: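 CB2 membrane protein (5 μg) incubated with [3H]CP-55,940 (3 nM final) and serial dilutions of test compound. Compound was diluted in binding buffer with 10% DMSO and 0.4% methylcellulose. Incubation was 1 h at 30 °C with gentle shaking, then GF/B filtration and scintillation counting. Run in duplicate, reported as mean ± SEM; Ki from nonlinear regression.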

[1] = tested on: CB2 F197 replaced with valine; conditions: cited from earlier work
human CB2 receptors = assay: LANCE cAMP assay in CB2-transfected CHO cells; type: cell-based
How it was run: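 CHO cells stably transfected with wild-type human CB2, seeded at 2000 cells/well in RPMI-1640 with 1% dialyzed FBS, 25 mM HEPES and G-418, cultured overnight. Added cAMP antibody plus RO20-1724 (50 μM final) in DPBS/0.1% BSA, then test compound or forskolin (5 μM final). Incubated 45 min at RT, plus 1 h with detection reagent. TR-FRET read at ex 340/em 665 nm. ≥2 independent experiments in triplicate; EC50 from nonlinear regression.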

[2] = CHO cells expressing human CB2, forskolin-induced cAMP

CB2, sequence (P34972 whole entry): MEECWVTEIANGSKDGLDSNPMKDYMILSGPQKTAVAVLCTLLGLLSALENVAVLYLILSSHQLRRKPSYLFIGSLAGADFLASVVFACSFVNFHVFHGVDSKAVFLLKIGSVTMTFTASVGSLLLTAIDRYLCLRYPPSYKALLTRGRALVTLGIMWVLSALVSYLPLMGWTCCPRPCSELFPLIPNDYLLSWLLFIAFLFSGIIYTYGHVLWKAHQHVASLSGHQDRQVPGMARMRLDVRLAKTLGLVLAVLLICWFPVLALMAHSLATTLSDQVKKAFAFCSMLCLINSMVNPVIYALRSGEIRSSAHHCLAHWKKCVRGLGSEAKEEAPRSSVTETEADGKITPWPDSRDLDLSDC

| SMILES | Ki (CB2) [nM] | further results |
| --- | --- | --- |
| Cc1ccc(S(=O)(=O)N(Cc2ccc(Cl)cc2)S(=O)(=O)c2ccc(C)cc2)cc1 [NSC273936] | 346 | – |
| CCCCC/C=C\C/C=C\C/C=C\C/C=C\CCCC(=O)NCCO [AEA] | – | Effect of replacement of F197 with valine on association [1]: no effect |
| Cc1ccc(OCc2c(COc3ccc(Cl)cc3)sc3ccc(Cl)cc23)cc1 [NSC162677] | 1550 | – |
| Cc1ccc(C)c(NC(=O)CCC(=O)C(C#N)c2nc3ccccc3s2)c1 (stereo not shown) [NSC618804] | 656 | – |
| CCCCCCC(C)(C)c1cc(O)c2c(c1)OC(C)(C)[C@@H]1CC=C(CO)C[C@@H]21 [hU-210] | – | Effect of replacement of F197 with valine on association [1]: no effect |
| CCN(CC)CCCNc1cccc2ccc(OC)nc12.I [NSC402300] | 398 | Functional activity in LANCE cAMP assay (human CB2 receptors; at concentrations above 10 μM): inverse agonist; Functional activity in LANCE cAMP assay (human CB2 receptors; at concentrations below 10 μM): neutral antagonist |
| Cc1ccc(S(=O)(=O)NC(CC(=O)OCc2ccccc2)C(=O)OCc2ccccc2)cc1 (stereo not shown) [NSC296950] | 2360 | Functional activity in LANCE cAMP assay (human CB2 receptors; [2]): inverse agonist |
| CC1CN(CCOC(=O)Nc2ccc(Cl)cc2)CCN1C(C)(C)C (stereo not shown) [NSC93299] | 2240 | – |
| Cc1c(C(=O)c2cccc3ccccc23)c2cccc3c2n1[C@H](CN1CCOCC1)CO3 [WIN55,212-2] | – | Decrease in binding affinity to CB2 on replacement of F197 with valine [1]: 14 fold |
| COc1ccc(C(=O)c2nc3ccccc3n2CC(=O)c2ccc(Cl)cc2)cc1 [NSC745454] | 1550 | – |
| Cc1ccc(S(=O)(=O)N(CCc2ccccc2)S(=O)(=O)c2ccc(C)cc2)cc1 [NSC273940] | 195 | – |
| COC(=O)CCc1c(Cc2ccc[nH]2)[nH]c(C(=O)OCc2ccccc2)c1C [NSC669611] | 923 | Functional activity in LANCE cAMP assay (human CB2 receptors; [2]): behaves similarly to NSC402300; Functional activity in LANCE cAMP assay (human CB2 receptors; at concentrations below 10 μM): neutral antagonist |
| CCCCCCC(C)(C)c1ccc([C@@H]2C[C@H](O)CC[C@H]2CCCO)c(O)c1 [CP55940] | – | Effect of replacement of F197 with valine on association [1]: no effect |
| Cc1ccc(S(=O)(=O)N(CCc2ccc(Cl)cc2)S(=O)(=O)c2ccc(C)cc2)cc1 [NSC273939] | 192 | – |
